The source made the active and inactive calls. The rule behind the calls is not given here.
Columns and labels:
Tobacco mosaic virus [1] = assay: Decrease in TMV U1 coat protein level in TMV infected tobacco BY2 protoplast at 50 nM by Western blot analysis; format: functional, organism-based
Summary of the method: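 BY-2 protoplasts (5 ml, 1.5 × 10⁶/ml) infected with TMV pretreated with compound; total protein extracted and coat protein detected by Western blot.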

Tobacco mosaic virus [2] = assay: Inhibition of TMV U1 multiplication in tobacco BY2 protoplast at 40 nM assessed as local lesion size on Chenopodium quinoa leaves by local lesion assay; format: functional
Tobacco mosaic virus [3] = assay: Inhibition of TMV U1 multiplication in tobacco BY2 protoplast at 10 nM assessed as inhibition of local lesions on Chenopodium quinoa leaves by local lesion assay after 3 days postinfection; format: functional; settings: U1, 72 h
Summary of the method: (§1)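 TMV premixed with compound at a range of concentrations used to inoculate tobacco BY-2 protoplasts; virus multiplication then assayed by counting local lesions on the local lesion host Chenopodium quinoa.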

Tobacco mosaic virus [4] = assay: Inhibition of TMV U1 multiplication in tobacco BY2 protoplast at 10 nM assessed as local lesion size on Chenopodium quinoa leaves by local lesion assay; format: functional
Tobacco mosaic virus [5] = assay: Inhibition of TMV U1 multiplication in tobacco BY2 protoplast at 40 nM assessed as inhibition of local lesions on Chenopodium quinoa leaves by local lesion assay after 3 days postinfection; format: functional; settings: U1, 72 h; summary of the method: as §1
Tobacco mosaic virus [6] = assay: Inhibition of TMV U1 multiplication in tobacco BY2 protoplast at 30 nM assessed as inhibition of local lesions on Chenopodium quinoa leaves by local lesion assay after 3 days postinfection; format: functional; settings: U1, 72 h; summary of the method: as §1
Tobacco mosaic virus [7] = assay: Inhibition of TMV U1 multiplication in tobacco BY2 protoplast at 20 nM assessed as inhibition of local lesions on Chenopodium quinoa leaves by local lesion assay after 3 days postinfection; format: functional; settings: U1, 72 h; summary of the method: as §1
Tobacco mosaic virus [8] = assay: Inhibition of TMV U1 multiplication in tobacco BY2 protoplast at 50 nM assessed as local lesion size on Chenopodium quinoa leaves by local lesion assay; format: functional
Tobacco mosaic virus [9] = assay: Inhibition of TMV U1 multiplication in tobacco BY2 protoplast at 20 nM assessed as local lesion size on Chenopodium quinoa leaves by local lesion assay; format: functional
Tobacco mosaic virus [10] = assay: Inhibition of TMV U1 multiplication in tobacco BY2 protoplast at 50 nM assessed as inhibition of local lesions on Chenopodium quinoa leaves by local lesion assay after 3 days postinfection; format: functional; settings: U1, 72 h; summary of the method: as §1
Tobacco mosaic virus [11] = assay: Inhibition of TMV U1 replication in tobacco BY2 protoplast at 50 nM by local lesion assay using Chenopodium quinoa leaves; format: functional, organism-based; summary of the method: as §1
[12] = Growth inhibition of hamster BHK21 cells at 100 nM after 48 hrs; format: cell-based, Mesocricetus auratus; settings: bhk-21, 48 h, 0.1 µM
Summary of the method: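 BHK-21 cells mock-infected and incubated with 100 nM compound for 48 h; cell morphology and growth examined by light microscopy.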

Tobacco mosaic virus [13] = assay: Inhibition of TMV U1 replication in tobacco BY2 protoplast by local lesion assay using Chenopodium quinoa leaves; format: functional, organism-based; summary of the method: as §1
Tobacco mosaic virus [14] = assay: Inhibition of TMV U1 multiplication in tobacco BY2 protoplast at 30 nM assessed as local lesion size on Chenopodium quinoa leaves by local lesion assay; format: functional
Sindbis virus = assay: Antiviral activity against Sindbis virus XJ160 in BHK21 cells assessed as reduction of virus-induced cytopathic effect after 24 hrs; format: functional, organism-based; settings: BHK-21
Summary of the method: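 SINV XJ-160 (2 × 10⁵ pfu/ml, thrice plaque-purified) treated with compound for 15 min, adsorbed 1 h to BHK-21 cells at MOI 0.01 in quadruplicate; washed, fresh DMEM with 5% FBS added, cells kept at 37°C, 5% CO₂. Cytopathic morphology scored by light microscopy at 24 hpi.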

Tobacco mosaic virus [15] = assay: Antiviral activity against GFP-fused TMV U1 infected Nicotiana tabacum cv K326 plant leaves assessed as inhibition of virus movement by GFP fluorescence assay; format: functional, organism-based
Tobacco mosaic virus [16] = assay: Antiviral activity against TMV U1 infected Nicotiana tabacum cv K326 plant leaves assessed as inhibition of systemic virus infection; format: functional, organism-based

| IC50 (Tobacco mosaic virus [13]) [nM] | SMILES | Activity (Tobacco mosaic virus [1]) | Activity (Tobacco mosaic virus [2]) [mm] | inhibition at 0.01 µM (Tobacco mosaic virus [3]) [%] | Activity (Tobacco mosaic virus [4]) [mm] | inhibition at 0.04 µM (Tobacco mosaic virus [5]) [%] | inhibition at 0.03 µM (Tobacco mosaic virus [6]) [%] | inhibition at 0.02 µM (Tobacco mosaic virus [7]) [%] | Activity (Tobacco mosaic virus [8]) [mm] | Activity (Tobacco mosaic virus [9]) [mm] | inhibition at 0.05 µM (Tobacco mosaic virus [10]) [%] | Activity (Tobacco mosaic virus [11]) | Activity [12] | Activity (Tobacco mosaic virus [14]) [mm] | Activity (Sindbis virus) | Activity (Tobacco mosaic virus [15]) | Activity (Tobacco mosaic virus [16]) |
| --- | --- | --- | --- | --- | --- | --- | --- | --- | --- | --- | --- | --- | --- | --- | --- | --- | --- |
| 25 | CO[C@@H]1C[C@H](O[C@H]2CC[C@@]3(C)C(=CC[C@H]4C(=O)OC5CO[C@]6(C)OC=C(CC[C@@H]43)[C@H]56)C2)O[C@H](C)[C@H]1O (stereo not given in full) [CYNATRATOSIDE A] | Active | 1.2 | 20 | 2.3 | 93 | 87 | 37 | 0 | 1.8 | 100 | Active | Non-toxic | 1.5 | Dose-dependent effect | – | – |
| 17 | C[C@]12OC=C3CC[C@H]4[C@@H](CC=C5C[C@@H](O)CC[C@@]54C)C(=O)OC(CO1)[C@@H]32 (stereo not given in full) [GLAUCOGENIN C] | Active | 1.3 | 17 | 2.1 | 85 | 79 | 60 | 0 | 1.9 | 100 | Active | Non-toxic | 1.5 | Dose-dependent effect | Active | – |
| 25 | CO[C@H]1C[C@H](O[C@H]2[C@@H](OC)C[C@H](O[C@@H]3[C@@H](C)O[C@H](O[C@H]4CC[C@@]5(C)C(=CC[C@H]6C(=O)OC7CO[C@]8(C)OC=C(CC[C@@H]65)[C@H]78)C4)C[C@H]3OC)O[C@@H]2C)O[C@@H](C)[C@@H]1O[C@@H]1O[C@H](CO)[C@@H](O[C@@H]2O[C@H](CO)[C@@H](O)[C@H](O)[C@H]2O)[C@H](O)[C@H]1O (stereo not given in full) [PANICULATUMOSIDE D] | Active | 1.2 | 6 | 1.7 | 88 | 79 | 31 | 0 | 1.6 | 100 | Active | Non-toxic | 1.4 | Dose-dependent effect | Active | Active |
| 25 | CO[C@@H]1C[C@@H](O[C@H]2CC[C@@]3(C)C(=CC[C@H]4C(=O)OC5CO[C@]6(C)OC=C(CC[C@@H]43)[C@H]56)C2)O[C@H](C)[C@H]1O[C@H]1C[C@H](O)[C@H](O[C@H]2C[C@@H](OC)[C@@H](O[C@@H]3O[C@H](CO)[C@@H](O[C@@H]4O[C@H](CO)[C@@H](O)[C@H](O)[C@H]4O)[C@H](O)[C@H]3O)[C@H](C)O2)[C@@H](C)O1 (stereo not given in full) [PANICULATUMOSIDE E] | Active | 1.1 | 16 | 1.6 | 87 | 73 | 38 | 0 | 1.3 | 100 | Active | Non-toxic | 1.2 | Dose-dependent effect | Active | Active |
